We go through one molecule from ChEMBL document CHEMBL4033781 (J Med Chem, 2018).

In series [1] the test system is Liver. Description: Metabolic stability in human liver S9 fraction assessed as parent compound remaining at 1 uM after 60 mins relative to control. The class given is ADME, tissue-based. The conditions noted are these: s9, 1 h.
For series [2], the system named is Rattus norvegicus. Description: Inhibition of rat sperm total motility at 5 mg/kg administered daily via oral gavage for 6 to 12 days by SYTO staining based microscopic method relative to control. It is filed as functional. The method in brief:
(§1)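 Male rats were dosed daily by oral gavage, either at 5, 10 or 20 mg/kg for 3 days, or at 5 mg/kg for 3, 6, 9 or 12 days. Animals were then sacrificed and cauda epididymal sperm collected. Total and progressive motility were measured by CASA and compared with untreated controls. Values are mean ± SEM of three experiments.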

In series [3] the target is Na+/K+ ATPase alpha-3/beta-1 (Rattus norvegicus, UniProt P06687+P07340). Description: Inhibition of recombinant rat Na+/K+-ATPase alpha3/beta1 expressed in baculovirus infected insect Sf9 cell membranes using [gamma-32P]ATP as substrate preincubated for 20 mins followed by substrate addition measured after 30 mins by liquid scintillation counting. The method in brief:
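Rat α/β1 isoforms were expressed in baculovirus-infected Sf9 cells (72 h, 27 °C), washed in 10 mM imidazole-HCl pH 7.5 with 1 mM EGTA, and homogenised. Homogenates were assayed in 120 mM NaCl, 30 mM KCl, 3 mM MgCl₂, 0.2 mM EGTA and 30 mM Tris-HCl pH 7.4. Reactions were started with 2 mM γ[³²P]-ATP (final) and run 30 min at 37 °C. Released ³²Pi was extracted as phosphomolybdate into isobutanol and scintillation counted. IC50 came from single-site dose–response fits.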

Series [4] deals with Rattus norvegicus. Description: Inhibition of rat sperm progressive motility at 5 mg/kg administered daily via oral gavage for 3 days by SYTO staining based microscopic method. The class given is functional, organism-based. The gist of the method: as §1
The test system of series [5] is Liver. Description: Metabolic stability in rat liver S9 fraction assessed as parent compound remaining at 1 uM after 60 mins relative to control. The class given is ADME, tissue-based. The conditions noted are these: s9, 1 h.
For series [6], the target named is Na+/K+ ATPase alpha-1/beta-1 (Rattus norvegicus, UniProt P06685+P07340). Description: Inhibition of recombinant rat Na+/K+-ATPase alpha1/beta1 expressed in baculovirus infected insect Sf9 cell membranes using [gamma-32P]ATP as substrate preincubated for 20 mins followed by substrate addition measured after 30 mins by liquid scintillation counting. The method in brief:
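Rat α/β1 isoforms were expressed in baculovirus-infected Sf9 cells (72 h, 27 °C), washed in 10 mM imidazole-HCl pH 7.5 with 1 mM EGTA, and homogenised. Homogenates were assayed in 120 mM NaCl, 30 mM KCl, 3 mM MgCl₂, 0.2 mM EGTA and 30 mM Tris-HCl pH 7.4. Reactions were started with 2 mM γ[³²P]-ATP (final) and run 30 min at 37 °C. Released ³²Pi was extracted as phosphomolybdate into isobutanol and scintillation counted. Activity was taken as the 1 mM ouabain-sensitive fraction. IC50 came from single-site dose–response fits.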

Series [7] in a line: Apparent permeability from apical side to basolateral side in human Caco2 cells at 1 uM after 60 mins by HPLC-MS analysis. The class given is ADME, cell-based. The conditions noted are these: caco-2, 1 h. The gist of the method: (§2)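 Caco-2 monolayers were grown on Transwell filters, with test compound at 1 × 10^-6 M. Apical-to-basolateral flux was run at 37 °C with shaking, at pH 6.5 apical and pH 7.4 basolateral. Donor was sampled over 0–60 min and receiver at 60 min. Compound was quantified by full-scan HPLC-MS. Apparent permeability and percent recovery were derived from two determinations.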

Series [8] relates to Liver. Description: Metabolic stability in mouse liver S9 fraction assessed as parent compound remaining at 1 uM after 60 mins relative to control. Conditions: s9, 1 h. It is filed as ADME, tissue-based.
Series [9] has as its system Liver. Description: Metabolic stability in dog liver S9 fraction assessed as parent compound remaining at 1 uM after 60 mins relative to control. The class given is ADME, tissue-based, Canis lupus familiaris. The conditions noted are these: s9, 1 h.
Series [10] can be described thus: Apparent permeability from basolateral side to apical side in human Caco2 cells assessed as drug recovery at 1 uM after 60 mins by HPLC-MS analysis. It is filed as ADME, cell-based. The conditions noted are these: caco-2, 1 h.
Series [11] relates to Rattus norvegicus. Description: Inhibition of rat sperm total motility at 5 mg/kg administered daily via oral gavage for 3 days by SYTO staining based microscopic method. It is filed as functional, organism-based. The gist of the method: as §1
Series [12] relates to Rattus norvegicus. Description: Inhibition of rat sperm progressive motility at 5 mg/kg administered daily via oral gavage for 6 to 12 days by SYTO staining based microscopic method relative to control. The class given is functional. The method in brief: as §1
Series [13] concerns the target Voltage-gated inwardly rectifying potassium channel KCNH2 (Homo sapiens, UniProt Q12809). Description: Displacement of Tracer Red from human ERG expressed in cell membranes up to 60 uM by fluorescence polarization assay. The gist of the method:
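Competitive fluorescence polarization displacement of a fluorescently tagged hERG ligand used membranes from cells stably expressing hERG. Compounds were tested up to 60 μM.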
On the technique in general: Polarisation of emitted light reports the rotation of a fluorescent probe.

For series [14], the system named is Rattus norvegicus. Description: Inhibition of rat sperm movement at 20 mg/kg administered via oral gavage for 3 days by SYTO staining based microscopic method relative to control. Conditions: 72 h. The class given is functional. The method in brief:
as §1

A short description of series [15]: Apparent permeability from apical side to basolateral side in human Caco2 cells assessed as drug recovery at 1 uM after 60 mins by HPLC-MS analysis. The class given is ADME, cell-based. The conditions noted are these: caco-2, 1 h. The gist of the method: as §2
(Caco-2 monolayers are a common model of the intestinal barrier.)

Series [16] is described as follows: Apparent permeability from basolateral side to apical side in human Caco2 cells at 1 uM after 60 mins by HPLC-MS analysis. The class given is ADME, cell-based. Conditions: caco-2, 1 h.
Series [17] in a line: Metabolic stability in monkey liver S9 fraction assessed as parent compound remaining at 1 uM after 60 mins relative to control. The class given is ADME, tissue-based, Macaca mulatta. The conditions noted are these: rhesus monkey, s9, 1 h.
The test system of series [18] is MCF7. Description: Antiproliferative activity against human MCF7 cells up to 100 uM after 72 hrs by AlamarBlue assay. The class given is cell-based. Conditions: mcf7, 72 h. (In general: Alamar Blue is a resazurin reagent that responds to reducing activity.)

Calls of active or inactive are those of the source. The rule behind the calls is not given here.

Chain of Voltage-gated inwardly rectifying potassium channel KCNH2 (Q12809 whole entry): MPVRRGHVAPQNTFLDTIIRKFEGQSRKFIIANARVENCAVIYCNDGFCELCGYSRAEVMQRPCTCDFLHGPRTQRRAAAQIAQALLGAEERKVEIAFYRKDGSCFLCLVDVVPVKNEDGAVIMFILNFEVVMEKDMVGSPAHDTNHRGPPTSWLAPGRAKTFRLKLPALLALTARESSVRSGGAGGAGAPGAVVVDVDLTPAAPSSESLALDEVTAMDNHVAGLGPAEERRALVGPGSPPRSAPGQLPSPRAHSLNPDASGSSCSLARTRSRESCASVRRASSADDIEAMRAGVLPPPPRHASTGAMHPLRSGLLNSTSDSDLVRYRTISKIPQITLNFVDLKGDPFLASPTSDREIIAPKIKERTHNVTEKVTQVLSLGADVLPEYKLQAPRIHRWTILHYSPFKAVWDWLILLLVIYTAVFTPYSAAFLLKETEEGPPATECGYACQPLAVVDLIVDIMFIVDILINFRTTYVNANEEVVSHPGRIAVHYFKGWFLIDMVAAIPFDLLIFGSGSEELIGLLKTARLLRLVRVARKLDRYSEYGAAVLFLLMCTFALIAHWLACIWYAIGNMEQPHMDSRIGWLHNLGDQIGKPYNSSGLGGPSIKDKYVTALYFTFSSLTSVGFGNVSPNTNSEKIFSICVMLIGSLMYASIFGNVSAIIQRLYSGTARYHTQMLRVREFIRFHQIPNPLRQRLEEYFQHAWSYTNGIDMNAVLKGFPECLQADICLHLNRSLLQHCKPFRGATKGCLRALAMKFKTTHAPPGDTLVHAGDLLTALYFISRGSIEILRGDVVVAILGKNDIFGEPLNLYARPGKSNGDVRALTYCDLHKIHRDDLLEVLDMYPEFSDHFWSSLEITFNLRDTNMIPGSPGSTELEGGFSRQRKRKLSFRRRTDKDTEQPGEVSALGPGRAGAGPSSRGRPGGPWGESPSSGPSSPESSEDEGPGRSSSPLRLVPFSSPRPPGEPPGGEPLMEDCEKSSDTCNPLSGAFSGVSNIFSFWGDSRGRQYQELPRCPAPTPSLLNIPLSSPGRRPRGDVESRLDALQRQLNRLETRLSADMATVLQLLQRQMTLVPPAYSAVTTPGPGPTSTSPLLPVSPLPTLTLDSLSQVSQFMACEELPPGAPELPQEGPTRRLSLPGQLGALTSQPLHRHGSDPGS

Broadly, the inhibition in vivo is the share of the control response that was lost under treatment. As a reminder, the IC50 is the concentration at which inhibition is half-maximal. The Papp is the rate of passage across a membrane or cell layer, normalised by area and donor concentration. For the molecule `C[C@]12C[C@@H](O)[C@H]3[C@@H](CC[C@]4(O)C[C@@H](O)C[C@@H](O)[C@]34CO)[C@@]1(O)CC[C@@H]2c1cn(Cc2ccccc2)nn1`, the Stability was found to be 107% in series [1]; 95% in [5]; 76% in [8]; 99% in series [9]; 89% in [17]. For the same molecule, the inhibition in vivo at 5 mg/kg in series [2] came to 40%; in series [12], 50%. Besides, the concentration for half-maximal inhibition (IC50) in series [3] and in [6] was greater than 100 µM each time. The inhibition entry in [4] and in series [11] was “Active” in each case. The Papp was less than 0.2 ×10⁻⁶ cm/s in series [7] and 0.3 ×10⁻⁶ cm/s in [16]. Further, the Drug recovery in series [10] is given as 98%; in series [15], 94%. Further, the “inhibition (INH)” value in series [13] is listed as “Not Active”. In series [14], this molecule had an inhibition in vivo at 20 mg/kg of 50%. The Activity result in [18] was “Non-Toxic”.
